ChEMBL document CHEMBL1130396, “Angiotensin analogues palmitoylated in positions 1 and 4” (J Med Chem, 1997)
Where a SMILES comes first, the peptide text is derived from it. [ ]: non-standard residue; d: D form. The star is where a group is joined. X1 = CCCCCCCCCCCCCCCC(=O)OCCC(=O)*; Palmitoyl = CCCCCCCCCCCCCCCC(=O)*; X2 = CCCCCCCCCCCCCCCCCC*; Sar = CNCC(=O)O

What was measured:
[1] = molecular target: T1, Type-1 angiotensin II receptor (Bos taurus, UniProt P25104); assay: Dissociation constant for [125 I] Ang binding to type 1 Angiotensin II receptor of bovine adrenocortical membranes
T1 sequence (P25104 whole entry): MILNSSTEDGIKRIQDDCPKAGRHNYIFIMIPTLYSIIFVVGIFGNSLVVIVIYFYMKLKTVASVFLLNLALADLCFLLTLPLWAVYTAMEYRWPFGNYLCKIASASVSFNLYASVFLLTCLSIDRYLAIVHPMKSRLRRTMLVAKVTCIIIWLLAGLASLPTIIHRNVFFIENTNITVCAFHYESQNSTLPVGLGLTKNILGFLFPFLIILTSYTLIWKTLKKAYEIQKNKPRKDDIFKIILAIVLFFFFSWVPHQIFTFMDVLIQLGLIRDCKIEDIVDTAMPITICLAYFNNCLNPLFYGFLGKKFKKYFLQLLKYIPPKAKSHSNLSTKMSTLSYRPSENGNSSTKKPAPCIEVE

[2] = molecular target: T2, Type-1 angiotensin II receptor (Bos taurus) (UniProt P25104); assay: Relative affinity for type 1 Angiotensin II receptor of bovine adrenocortical membranes compared to angiotensin
T2 sequence (whole entry): T1 sequence (P25104 whole entry)
How it was run: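 Bovine adrenocortical membranes were incubated in 25 mM Tris/HCl (100 mM NaCl, 5 mM MgCl2, 0.2% BSA, pH 7.4) with peptide across 5 × 10^-11–10^-5 M and 30 pM [125I]Ang (final) for 45 min at 22 °C. Bound radioactivity was filtered and gamma-counted, with nonspecific binding defined by 1 µM Ang. […] At least three experiments were run in duplicate.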

[3] = molecular target: T3, Type-1 angiotensin II receptor (Oryctolagus cuniculus, UniProt P34976); assay: Negative log of the dose of antagonist (compound) that reduces response of a double dose of […] to that of a single dose, on rabbit aorta; format: functional, tissue-based; conditions: for Kb: read-out: pA2 (converted)
T3 sequence (P34976 whole entry): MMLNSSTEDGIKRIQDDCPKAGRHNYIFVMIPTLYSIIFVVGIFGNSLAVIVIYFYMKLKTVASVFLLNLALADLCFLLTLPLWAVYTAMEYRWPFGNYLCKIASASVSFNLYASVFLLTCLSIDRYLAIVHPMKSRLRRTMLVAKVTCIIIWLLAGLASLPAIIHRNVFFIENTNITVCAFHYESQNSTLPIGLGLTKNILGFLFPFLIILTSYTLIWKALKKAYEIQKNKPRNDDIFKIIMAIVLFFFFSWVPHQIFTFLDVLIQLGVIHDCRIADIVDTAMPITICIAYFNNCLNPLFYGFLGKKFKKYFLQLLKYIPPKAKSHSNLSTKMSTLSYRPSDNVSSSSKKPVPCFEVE
How it was run: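 Rabbit thoracic aorta rings in oxygenated Krebs, pH 7.4, at 37 °C under 2 g tension were preincubated 10 min with single antagonist concentrations. Ang concentration-response curves were then run with and without antagonist. pA2 came from Schild plot, or was estimated from lower doses for long-acting analogues. Duration was followed by Ang curves at 30 min, 1.5 h and 3 h, washing every 20 min. At least three evaluations were done.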

Oryctolagus cuniculus = species: Oryctolagus cuniculus; assay: Negative log of the dose of agonist that produces half-maximal contraction on rabbit aorta; format: functional
How it was run: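 New Zealand rabbit thoracic aorta rings (5 mm) were held in oxygenated Krebs, pH 7.4, at 37 °C under 2 g tension and equilibrated for 90 min. Isometric contractions were recorded. Cumulative dose-response curves (5 × 10^-11–10^-5 M) were expressed as % of maximal Ang stimulation, and pD2 was taken as the negative log of the dose giving half-maximal contraction. At least three evaluations were done.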

[4] = molecular target: T4, Type-1 angiotensin II receptor (Oryctolagus cuniculus) (UniProt P34976); assay: Relative affinity compared to the affinity of angiotensin II(Ang=100%) for Angiotensin II receptor, type 1 on rabbit aorta; format: tissue-based
T4 sequence (whole entry): T3 sequence (P34976 whole entry)

SMILES | RA [2] | pD2 (Oryctolagus cuniculus) | Kd [1] | other results
CCCCCCCCCCCCCCCC(=O)OC[C@H](NC(C)=O)C(=O)N[C@@H](CCCN=C(N)N)C(=O)N[C@H](C(=O)N[C@@H](Cc1ccc(O)cc1)C(=O)N[C@H](C(=O)N[C@@H](Cc1c[nH]cn1)C(=O)N1CCC[C@H]1C(=O)N[C@H](Cc1cccc2ccccc12)C(=O)O)C(C)C)C(C)C | 0.21 |  |  | pKd [1]: 5.65; pA2 [3]: < 5.5
CCCCCCCCCCCCCCCC(=O)Oc1ccc(C[C@H](NC(=O)[C@@H](NC(=O)[C@H](CCCN=C(N)N)NC(=O)CNC)C(C)C)C(=O)N[C@H](C(=O)N[C@@H](Cc2c[nH]cn2)C(=O)N2CCC[C@H]2C(=O)N[C@@H](Cc2ccccc2)C(=O)O)C(C)C)cc1 [listing 1 of 2 here] |  | 7.61 |  | 
CC(=O)N[C@@H](CO)C(=O)N[C@@H](CCCN=C(N)N)C(=O)N[C@H](C(=O)N[C@@H](Cc1ccc(O)cc1)C(=O)N[C@H](C(=O)N[C@@H](Cc1c[nH]cn1)C(=O)N1CCC[C@H]1C(=O)N[C@@H](Cc1ccccc1)C(=O)O)C(C)C)C(C)C (Ac-SRVYVHPF-OH) | 32.4 | 7.54 | 17.8 nM | RA [4]: 16.2
CNCC(=O)N[C@@H](CCCNC(=N)N)C(=O)N[C@H](C(=O)N[C@@H](Cc1ccc(O)cc1)C(=O)N[C@H](C(=O)N[C@@H](Cc1cnc[nH]1)C(=O)N1CCC[C@H]1C(=O)N[C@H](Cc1ccc2ccccc2c1)C(=O)O)C(C)C)C(C)C |  |  | 16.6 nM | Kb [3]: 7.94 nM
CCCCCCCCCCCCCCCC(=O)Oc1ccc(C[C@H](NC(=O)[C@@H](NC(=O)[C@H](CCCNC(=N)N)NC(=O)CNC)C(C)C)C(=O)N[C@H](C(=O)N[C@@H](Cc2cnc[nH]2)C(=O)N2CCC[C@H]2C(=O)N[C@H](Cc2ccc3ccccc3c2)C(=O)O)C(C)C)cc1 |  |  | 224 nM | Kb [3]: 102 nM
CC(C)[C@H](NC(=O)[C@H](CCCNC(=N)N)NC(=O)[C@@H](N)CO)C(=O)N[C@@H](Cc1ccc(O)cc1)C(=O)N[C@H](C(=O)N[C@@H](Cc1cnc[nH]1)C(=O)N1CCC[C@H]1C(=O)N[C@@H](Cc1ccccc1)C(=O)O)C(C)C (H-SRVYVHPF-OH) |  |  | 7.59 nM | 
CC(C)[C@H](NC(=O)[C@H](CCCN=C(N)N)NC(=O)CCO)C(=O)N[C@@H](Cc1ccc(O)cc1)C(=O)N[C@H](C(=O)N[C@@H](Cc1c[nH]cn1)C(=O)N1CCC[C@H]1C(=O)N[C@H](Cc1ccccc1)C(=O)O)C(C)C | 0.09 |  | 6460 nM | Kb [3]: 4900 nM
CCCCCCCCCCCCCCCC(=O)Oc1ccc(C[C@H](NC(=O)[C@@H](NC(=O)[C@H](CCCN=C(N)N)NC(=O)CNC)C(C)C)C(=O)N[C@H](C(=O)N[C@@H](Cc2c[nH]cn2)C(=O)N2CCC[C@H]2C(=O)N[C@@H](Cc2ccccc2)C(=O)O)C(C)C)cc1 [listing 2 of 2 here] |  |  | 3.55 nM | Kb [3]: 36.3 nM
CC[C@H](C)[C@H](NC(=O)[C@H](Cc1ccc(O)cc1)NC(=O)[C@@H](NC(=O)[C@H](CCCNC(=N)N)NC(=O)[C@@H](N)CC(=O)O)C(C)C)C(=O)N[C@@H](Cc1cnc[nH]1)C(=O)N1CCC[C@H]1C(=O)N[C@@H](Cc1ccccc1)C(=O)O [ANGIOTENSIN II] | 100 | 8.33 |  | RA [4]: 100
CCCCCCCCCCCCCCCC(=O)Oc1ccc(C[C@H](NC(=O)[C@@H](NC(=O)[C@H](CCCN=C(N)N)NC(=O)CNC)C(C)C)C(=O)N[C@H](C(=O)N[C@@H](Cc2c[nH]cn2)C(=O)N2CCC[C@H]2C(=O)N[C@H](Cc2ccccc2)C(=O)O)C(C)C)cc1 | 162 |  |  | 
CCCCCCCCCCCCCCCC(=O)OCCC(=O)N[C@@H](CCCN=C(N)N)C(=O)N[C@H](C(=O)N[C@@H](Cc1ccc(O)cc1)C(=O)N[C@H](C(=O)N[C@@H](Cc1c[nH]cn1)C(=O)N1CCC[C@H]1C(=O)N[C@@H](Cc1ccccc1)C(=O)O)C(C)C)C(C)C (X1-RVYVHPF-OH) | 0.21 | 5.46 | 2750 nM | RA [4]: 0.13
CNCC(=O)N[C@@H](CCCN=C(N)N)C(=O)N[C@H](C(=O)N[C@@H](Cc1ccc(O)cc1)C(=O)N[C@H](C(=O)N[C@@H](Cc1c[nH]cn1)C(=O)N1CCC[C@H]1C(=O)N[C@H](Cc1ccccc1)C(=O)O)C(C)C)C(C)C | 407 |  |  | RA [4]: 174
CC(C)[C@H](NC(=O)[C@H](CCCN=C(N)N)NC(=O)[C@@H](N)CO)C(=O)N[C@@H](Cc1ccc(O)cc1)C(=O)N[C@H](C(=O)N[C@@H](Cc1c[nH]cn1)C(=O)N1CCC[C@H]1C(=O)N[C@@H](Cc1ccccc1)C(=O)O)C(C)C (H-SRVYVHPF-OH) | 75.8 | 7.68 |  | RA [4]: 22.4
CC(=O)N[C@@H](CO)C(=O)N[C@@H](CCCN=C(N)N)C(=O)N[C@H](C(=O)N[C@@H](Cc1ccc(O)cc1)C(=O)N[C@H](C(=O)N[C@@H](Cc1c[nH]cn1)C(=O)N1CCC[C@H]1C(=O)N[C@H](Cc1cccc2ccccc12)C(=O)O)C(C)C)C(C)C | 1.78 |  |  | pKd [1]: 6.49; pA2 [3]: 6.99
CCCCCCCCCCCCCCCCCCOc1ccc(C[C@H](NC(=O)[C@@H](NC(=O)[C@H](CCCNC(=N)N)NC(=O)CNC)C(C)C)C(=O)N[C@H](C(=O)N[C@@H](Cc2cnc[nH]2)C(=O)N2CCC[C@H]2C(=O)N[C@@H](Cc2ccccc2)C(=O)O)C(C)C)cc1 (H-[Sar]RVY(X2)VHPF-OH) |  |  | 1550 nM | 
CNCC(=O)N[C@@H](CCCN=C(N)N)C(=O)N[C@H](C(=O)N[C@@H](Cc1ccc(O)cc1)C(=O)N[C@H](C(=O)N[C@@H](Cc1c[nH]cn1)C(=O)N1CCC[C@H]1C(=O)N[C@@H](Cc1ccccc1)C(=O)O)C(C)C)C(C)C |  | 8.57 |  | 
CC(C)[C@H](NC(=O)[C@H](CCCN=C(N)N)NC(=O)CCO)C(=O)N[C@@H](Cc1ccc(O)cc1)C(=O)N[C@H](C(=O)N[C@@H](Cc1c[nH]cn1)C(=O)N1CCC[C@H]1C(=O)N[C@@H](Cc1ccccc1)C(=O)O)C(C)C | 5.53 | 7.23 | 105 nM | RA [4]: 7.95
CCCCCCCCCCCCCCCC(=O)OC[C@H](NC(C)=O)C(=O)N[C@@H](CCCNC(=N)N)C(=O)N[C@H](C(=O)N[C@@H](Cc1ccc(O)cc1)C(=O)N[C@H](C(=O)N[C@@H](Cc1cnc[nH]1)C(=O)N1CCC[C@H]1C(=O)N[C@@H](Cc1ccccc1)C(=O)O)C(C)C)C(C)C (Ac-S(Palmitoyl)RVYVHPF-OH) |  |  | 490 nM | 
CNCC(=O)N[C@@H](CCCN=C(N)N)C(=O)N[C@H](C(=O)N[C@@H](Cc1ccc(O)cc1)C(=O)N[C@H](C(=O)N[C@@H](Cc1c[nH]cn1)C(=O)N1CCC[C@H]1C(=O)N[C@H](Cc1ccc2ccccc2c1)C(=O)O)C(C)C)C(C)C | 34.7 |  |  | 
CCCCCCCCCCCCCCCC(=O)OC[C@H](NC(C)=O)C(=O)N[C@@H](CCCN=C(N)N)C(=O)N[C@H](C(=O)N[C@@H](Cc1ccc(O)cc1)C(=O)N[C@H](C(=O)N[C@@H](Cc1c[nH]cn1)C(=O)N1CCC[C@H]1C(=O)N[C@@H](Cc1ccccc1)C(=O)O)C(C)C)C(C)C (Ac-S(Palmitoyl)RVYVHPF-OH) | 1.17 | <5.5 |  | 
CCCCCCCCCCCCCCCC(=O)Oc1ccc(C[C@H](NC(=O)[C@@H](NC(=O)[C@H](CCCN=C(N)N)NC(=O)CNC)C(C)C)C(=O)N[C@H](C(=O)N[C@@H](Cc2c[nH]cn2)C(=O)N2CCC[C@H]2C(=O)N[C@H](Cc2ccc3ccccc3c2)C(=O)O)C(C)C)cc1 | 2.57 |  |  | 
